# Results: ChEMBL document CHEMBL1152686, “Development and characterization of lysine based tripeptide analogues as inhibitors of Sir2 activity” (Bioorg Med Chem, 2009)
# Activity calls are given as the source filed them. The rule behind the calls is not given here.
# Assays:
# [1] = tested on: Plasmodium falciparum; assay: Inhibition of His-tagged Plasmodium falciparum Sir2 expressed in Escherichia coli at t500 uM preincubated 5 min before substrate assay mixture addition by FRET assay
# Procedure, shortened: (§1)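 Recombinant C-terminal His-tagged PfSir2 from E. coli BL21(DE3), Ni-NTA purified. Enzyme preincubated with inhibitor 5 min, then added to mix of 5 mM Tris-HCl pH 8.0, trichostatin A and trypsin with acetyl-lysine EDANS–DABCYL peptide. Deacetylation allows trypsin cleavage and a rise in fluorescence. Read at 37 °C on a spectrofluorimeter.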
# [2] = Inhibition of His-tagged Plasmodium falciparum Sir2 expressed in Escherichia coli preincubated 5 min before substrate assay mixture addition by FRET assay; procedure, shortened: as §1
# [3] = biological target: T1, NAD-dependent protein deacetylase sirtuin-1 (Homo sapiens) (UniProt Q96EB6); assay: Inhibition of human Sirt1
# T1 sequence (whole entry): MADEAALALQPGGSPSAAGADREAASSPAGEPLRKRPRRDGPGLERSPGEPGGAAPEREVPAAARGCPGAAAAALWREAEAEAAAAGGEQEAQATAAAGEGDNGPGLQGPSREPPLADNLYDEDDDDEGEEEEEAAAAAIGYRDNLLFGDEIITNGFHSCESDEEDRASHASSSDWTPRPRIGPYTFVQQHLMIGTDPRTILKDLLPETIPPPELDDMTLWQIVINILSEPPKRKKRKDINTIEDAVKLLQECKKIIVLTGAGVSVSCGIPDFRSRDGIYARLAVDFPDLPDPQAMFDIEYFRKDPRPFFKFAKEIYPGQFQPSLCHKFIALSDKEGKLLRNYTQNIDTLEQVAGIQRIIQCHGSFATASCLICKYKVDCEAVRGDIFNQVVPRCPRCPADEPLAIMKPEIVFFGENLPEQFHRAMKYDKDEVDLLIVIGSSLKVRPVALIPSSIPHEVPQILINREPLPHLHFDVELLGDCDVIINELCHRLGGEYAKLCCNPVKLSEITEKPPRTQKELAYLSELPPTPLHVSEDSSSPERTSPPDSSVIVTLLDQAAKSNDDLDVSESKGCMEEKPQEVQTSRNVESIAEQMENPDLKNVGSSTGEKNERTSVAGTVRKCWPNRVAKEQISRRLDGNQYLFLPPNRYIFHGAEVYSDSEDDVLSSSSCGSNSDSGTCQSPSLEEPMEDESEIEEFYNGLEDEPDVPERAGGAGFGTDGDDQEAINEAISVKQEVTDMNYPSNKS
# [4] = Competitive inhibition of His-tagged Plasmodium falciparum Sir2 expressed in Escherichia coli measured by primary plot of enzyme kinetics in presence of saturating acetylated peptide levels by FRET assay
# Procedure, shortened: (§2)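 His-tagged PfSir2 from E. coli, coupled FRET assay (acetyl-lysine EDANS–DABCYL peptide, trypsin cleavage after deacetylation), 37 °C. Initial velocities measured with one substrate varied, the other fixed at saturating level, at several fixed inhibitor levels. Parameters from non-linear regression. Lineweaver–Burk plots, plus secondary slope and intercept plots versus [I], fit linearly or by second-order polynomial. Two independently purified enzyme batches.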
# [5] = Competitive inhibition of His-tagged Plasmodium falciparum Sir2 expressed in Escherichia coli measured by secondary plot of slope versus inhibitor concentration in presence of saturating acetylated peptide levels by FRET assay; procedure, shortened: as §2
# [6] = Noncompetitive inhibition of His-tagged Plasmodium falciparum Sir2 expressed in Escherichia coli measured by secondary plot of intercept versus inhibitor concentration in presence of saturating NAD+ levels by FRET assay; procedure, shortened: as §2
# [7] = Noncompetitive inhibition of His-tagged Plasmodium falciparum Sir2 expressed in Escherichia coli measured by primary plot of enzyme kinetics in presence of saturating NAD+ levels by FRET assay; procedure, shortened: as §2
# [8] = Noncompetitive inhibition of His-tagged Plasmodium falciparum Sir2 expressed in Escherichia coli measured by secondary plot of slope versus inhibitor concentration in presence of saturating NAD+ levels by FRET assay; procedure, shortened: as §2
# [9] = tested on: Plasmodium falciparum; assay: Antiplasmodial activity against Plasmodium falciparum 3D7 infected in human O+ erythrocytes assessed as inhibition of parasite growth in intraerythrocytic stage after 24 hrs by [3H]hypoxanthine incorporation assay; type: functional, organism-based
# Procedure, shortened: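 P. falciparum 3D7 grown in human O+ erythrocytes at 5% hematocrit, RPMI 1640 with 10% human serum. Compound in DMSO, twofold serial dilutions from 400 to 0.2 µM. Wells at 2% parasitemia and 2% hematocrit, 37 °C in candle jar. After 24 h, 1.0 µCi [3H]hypoxanthine added per well for another 12 h. Filter-harvested counts; IC50 by interpolation from log plot. Done twice in duplicate.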
Compound,inhibition [1],IC50 [2] [µM],inhibition (qualitative call) [3],Ki [4] [µM],Ki [5] [µM],Ki [6] [µM],Ki [7] [µM],Ki [8] [µM],IC50 [9] [µM]
CC(=O)O[C@H]1C[C@H](n2cc(C)c(=O)[nH]c2=O)O[C@@H]1Cn1cc(COC(=O)NCCCC[C@H](NC(=O)OC(C)(C)C)C(=O)OCc2ccccc2)nn1,inactive,,,,,,,,
COC(=O)[C@@H](NC(=O)[C@H](CCCCNC(=O)OCc1cn([C@@H]2O[C@H](COC(C)=O)[C@H](OC(C)=O)[C@H](OC(C)=O)[C@H]2OC(C)=O)nn1)NC(=O)[C@H](Cc1ccccc1)NC(=O)OC(C)(C)C)C(C)C,,151,Active,85,80,193,154,172,
C#CCOC(=O)NCCCC[C@H](NC(=O)OC(C)(C)C)C(=O)O,inactive,,,,,,,,
C#CCOC(=O)NCCCC[C@H](NC(=O)OC(C)(C)C)C(=O)N[C@H](C(=O)OC)C(C)C,inactive,,,,,,,,
COC(=O)[C@@H](NC(=O)[C@H](CCCCNC(=O)OCc1cn(C[C@H]2O[C@H](OC)[C@H](OC(C)=O)[C@@H](OC(C)=O)[C@@H]2OC(C)=O)nn1)NC(=O)[C@H](Cc1ccccc1)NC(=O)OC(C)(C)C)C(C)C,,23,Active,60,60,119,134,90,9.8
COC(=O)[C@@H](NC(=O)[C@H](CCCCNC(=O)OCc1cn(C[C@H]2O[C@@H](n3cc(C)c(=O)[nH]c3=O)C[C@@H]2OC(C)=O)nn1)NC(=O)[C@H](Cc1ccccc1)NC(=O)OC(C)(C)C)C(C)C,,33,Active,60,64,113,124,115,
COC(=O)[C@@H](NC(=O)[C@H](CCCCNC(=O)OCc1cn([C@@H]2O[C@H]([C@@H]3COC(C)(C)O3)[C@@H]3OC(C)(C)O[C@@H]32)nn1)NC(=O)[C@H](Cc1ccccc1)NC(=O)OC(C)(C)C)C(C)C,,34,Active,58,62,125,122,90,
